Assay results published in publication PMC5839721 (The Journal of General Physiology, 2018).
Like-named read-outs stand apart in the source and are kept apart here.

Tests used:
human SERT [1] = target: T1, human SERT (Homo sapiens, UniProt P31645); assay: [3H]MPP+ release; format: cell-based; conditions: 3 µM releaser, 100 µM ouabain; for effect of monensin on efflux of [3H]MPP+: with vs without 10 µM monensin
Method in brief: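 HEK293 cells with inducible GFP-tagged human SERT on poly-D-lysine coverslips (24 h) were preloaded with 0.1 µM [3H]MPP+ for 20 min at 37°C. Superfused with K+-free buffer containing 100 µM ouabain for 40 min, then 2-min fractions: three basal, four with 10 µM monensin or ethanol vehicle, five with 3 µM test compound, three with 1% SDS. Release given as percent [3H]MPP+ over time.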

human SERT [2] = target: T1, human SERT; format: cell-based; conditions: for change of rate of peak current recovery with intracellular Na+ concentration: 0 to 140 mM intracellular Na+; for change of rate of peak current recovery with intracellular Na+ concentration / increase of rate of peak current recovery from 0 M to 140 mM intracellular Na+: extracellular Na+ 140 mM; for peak current recovery rate (monoexponential fit): fixed intracellular Na+ 140 mM, K+-free, Fig. 1 G; for kslow of peak current recovery (biexponential fit): after 30 µM substrate, ±SEM; for dependence of the recovery rates on extracellular Na+ concentration: intracellular Na+ 140 mM, extracellular Na+ 10-140 mM
Method in brief: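 GFP-tagged human SERT, tetracycline-inducible, in HEK293 cells seeded at low density 24 h before. Whole-cell voltage clamp with superfused pH 7.4 HEPES buffer. Na+ varied, osmolarity kept by NMDG chloride; intracellular Na+ 0–140 mM at 140 mM external. After 30 µM substrate, 10 µM 5-HT-evoked peak recovery fitted to mono- or biexponential rise; rates ±95% CI, kslow ±SEM; n = 4–7.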

T1 sequence (P31645 whole entry, the tested form may be a part): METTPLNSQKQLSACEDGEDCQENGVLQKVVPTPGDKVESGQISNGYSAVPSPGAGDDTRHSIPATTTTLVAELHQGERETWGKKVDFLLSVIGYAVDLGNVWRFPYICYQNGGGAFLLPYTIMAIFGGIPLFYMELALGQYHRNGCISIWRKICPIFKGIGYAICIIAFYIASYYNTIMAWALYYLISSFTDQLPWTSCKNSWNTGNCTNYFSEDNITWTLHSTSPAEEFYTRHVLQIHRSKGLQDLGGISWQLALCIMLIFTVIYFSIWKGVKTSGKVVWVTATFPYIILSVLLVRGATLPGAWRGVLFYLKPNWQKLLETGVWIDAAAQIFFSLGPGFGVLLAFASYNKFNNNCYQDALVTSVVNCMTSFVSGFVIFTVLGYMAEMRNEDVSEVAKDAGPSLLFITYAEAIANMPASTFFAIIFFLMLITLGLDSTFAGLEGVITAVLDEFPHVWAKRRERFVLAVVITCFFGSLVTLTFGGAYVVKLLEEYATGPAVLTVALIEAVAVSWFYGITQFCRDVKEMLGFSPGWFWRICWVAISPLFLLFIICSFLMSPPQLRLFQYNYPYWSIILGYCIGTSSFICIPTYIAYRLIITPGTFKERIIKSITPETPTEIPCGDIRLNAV

## CCN[C@@H](C)Cc1ccc2ccccc2c1 [PAL-1045]
Human SERT [1]
  effect of monensin on efflux of [3H]MPP+: comparable in the absence and presence of monensin
Human SERT [2]
  change of rate of peak current recovery with intracellular Na+ concentration: decreased fourfold
  peak current recovery rate (monoexponential fit): 0.025 ± 0.001 s⁻¹
Human SERT [2]; slow dissociation from the outward-facing conformation, high Na+
  dissociation rate from SERT: ~0.025 s⁻¹

## CC(N)Cc1ccc(Cl)cc1 (centres unmarked) [p-chloroamphetamine, para-chloroamphetamine]
Human SERT [1]; no monensin
  release of [3H]MPP+: substantially larger release of [^3H]MPP^+ than PAL-1045
Human SERT [1]
  effect of monensin on efflux of [3H]MPP+: significantly larger efflux
Human SERT [2]; 10 mM Na+e, 140 mM intracellular Na+
  kslow of peak current recovery (biexponential fit): 0.35 ± 0.23 s⁻¹
Human SERT [2]; 70 mM Na+e, 140 mM intracellular Na+
  kslow of peak current recovery (biexponential fit): 0.10 ± 0.12 s⁻¹
Human SERT [2]; 70 mM Na+i, 140 mM extracellular Na+
  kslow of peak current recovery (biexponential fit): 0.50 ± 0.11 s⁻¹
Human SERT [2]; 140 mM Na+e, 140 mM intracellular Na+
  kslow of peak current recovery (biexponential fit): 0.49 ± 0.15 s⁻¹
Human SERT [2]
  increase of rate of peak current recovery from 0 M to 140 mM intracellular Na+: ~10 fold
  dependence of the recovery rates on extracellular Na+ concentration: did not detect any dependence

## CNC(C)Cc1ccc2ccccc2c1 (centres unmarked) [PAL-1046]
Human SERT [2]
  change of rate of peak current recovery with intracellular Na+ concentration: did not change with Na^+ concentration

## NCCc1c[nH]c2ccc(O)cc12 [5-HT, 5-hydroxy-tryptamine]
Human SERT [2]
  increase of rate of peak current recovery from 0 M to 140 mM intracellular Na+: ~6.7 fold
  peak current recovery rate (monoexponential fit): 4.012 ± 0.211 s⁻¹
  dependence of the recovery rates on extracellular Na+ concentration: did not detect any dependence

## CC(N)Cc1ccc2ccccc2c1 (centres unmarked) [PAL-287]
Human SERT [2]
  change of rate of peak current recovery with intracellular Na+ concentration: did not change with Na^+ concentration
